Apaf-1 inh: inhibitors of human Apaf-1 apoptosome; 330,000 tested, 0.71% active; reconstituted apoptosome caspase-3 activity, DEVD-Rh110 fluorescence; O14727; inhibition, % at 20 µM; active = inhibition of at least 40% at 20 µM;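 also: plate controls were DMSO wells for no effect and DEVD-CHO caspase inhibitor wells for full effect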
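System – cell-free apoptosome with Apaf-1, procaspase-3 and caspase-9 · Buffer or medium – pH 7.5 Hepes buffer with CHAPS, BSA, DTT · Also added – cytochrome c with DEVD-Rh110 · Times – 30 min compound preincubation, 50 min activation, room temperature · Technique – Rh110 fluorescence intensity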
UBC13 polyUb: blocks human UBC13 polyubiquitin chain formation; P61088; TR-FRET; inhibition, % at 20 µM; 330,000 tested, 0.47% active; in the data active = inhibition above about 45%, passing the limit was not always enough
SENP7 block: SENP7 protease inhibition | Q9BQF6 | recombinant SENP7, Z-RLRGG-aminoluciferin luminescence, 40 min | inhibition, % at 5 µM | 330,000 tested, 1.5% active | AID 434973;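 active = inhibition above about 50% at the single test dose, limit read from the data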;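 also: plate controls were DMSO with enzyme for no effect and no enzyme buffer wells for full effect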
Target sequence (Q9BQF6 706-1050 limits assumed): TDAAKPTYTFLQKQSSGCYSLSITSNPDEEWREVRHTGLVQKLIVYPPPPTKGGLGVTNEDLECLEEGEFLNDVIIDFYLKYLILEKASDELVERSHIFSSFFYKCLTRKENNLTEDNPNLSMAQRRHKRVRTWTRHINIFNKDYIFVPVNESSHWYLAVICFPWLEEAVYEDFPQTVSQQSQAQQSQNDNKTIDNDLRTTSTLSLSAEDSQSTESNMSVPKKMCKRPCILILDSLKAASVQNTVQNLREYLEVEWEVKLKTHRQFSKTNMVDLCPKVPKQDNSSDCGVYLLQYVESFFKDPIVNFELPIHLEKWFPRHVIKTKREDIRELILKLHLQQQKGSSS
SENP6 inh: inhibitors of human SENP6 protease. Q9GZR1. Recombinant SENP6 catalytic domain, aminoluciferin luminescence. inhibition, % at 10 µM. 330,000 tested, 1.8% active. AID 2599;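 active = inhibition above about 50% at the single tested dose, limit read from the data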;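 also: plate controls were DMSO wells with enzyme for no effect and DMSO wells lacking enzyme for full effect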
SENP8 block-1: inhibitors of human SENP8 protease; Q96LD8; recombinant SENP8, Nedd8 substrate fluorescence; inhibition, % at 20 µM; 360,000 tested, 0.64% active; AID 602440; in the data active = inhibition mostly above about 40%, no sharp cut-off; inactive = mostly below about 27%
Target sequence (Q96LD8 whole entry, looked up): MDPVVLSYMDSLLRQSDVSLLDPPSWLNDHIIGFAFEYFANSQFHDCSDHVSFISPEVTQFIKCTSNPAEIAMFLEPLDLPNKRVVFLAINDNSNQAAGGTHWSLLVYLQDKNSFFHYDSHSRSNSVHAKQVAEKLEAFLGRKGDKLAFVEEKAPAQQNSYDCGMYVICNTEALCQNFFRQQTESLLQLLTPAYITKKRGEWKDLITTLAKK
SENP8 block-2: SENP8 protease inhibition; inhibition, % at 10 µM; purified SENP8, Z-RLRGG-aminoluciferin cleavage, luminescence; 330,000 tested, 1.2% active; in the data active = inhibition above about 50%
Apaf-1 inh conf: confirmation of Apaf-1 inhibitors | shares compounds with Apaf-1 inh | reconstituted apoptosome, caspase-3 DEVD-Rh110 fluorescence | inhibition, % at 20 µM | 1,800 tested, 25% active;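 active = mean inhibition of at least 40% at 20 µM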;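 also: plate controls were DMSO wells for no effect and DEVD-CHO caspase inhibitor control wells for full effect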
Rh110 interf inh: counter-screen for Apaf-1 inhibitors: fluorescence interference | shares compounds with Apaf-1 inh | Rh110 fluorescence interference, quenched caspase reaction | activation (fluorescence interference), % at 20 µM | 1,800 tested, under 10 active;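 active = signal rise of 40% or more at 20 µM, treated as a fluorescence artifact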
Fluor interf inh: shows fluorescence interference in the Apaf-1 inhibitor assay format. AID 588538. IC50, µM. fluorescence interference counterscreen, Apaf-1 assay format. shares compounds with Apaf-1 inh. 460 tested, under 10 active; call rule not given here
Numbers without * were called inactive. Hits are enriched below; roughly 3% of the tested compounds scored in any of these assays.

For CCN1CCN(c2ccc(NC(=O)c3ccc(Cl)c(S(=O)(=O)N4CCCC4)c3)cc2)CC1 the results were Apaf-1 inh 9, UBC13 polyUb 14, SENP7 block -10, SENP6 inh -14, SENP8 block-1 22 and SENP8 block-2 -6.
For Cc1cccc(/C=N/Nc2cc(N3CCOCC3)nc(N3CCOCC3)n2)c1 the results were Apaf-1 inh 68*, UBC13 polyUb -5, SENP7 block 19, SENP6 inh 20, SENP8 block-1 8, SENP8 block-2 6, Apaf-1 inh conf 33 and Rh110 interf inh 4.
O=C(c1ccc2ncsc2c1)N1CCCC(C(F)(F)F)C1 (centres undefined) was read as Apaf-1 inh 42*, UBC13 polyUb 11, SENP7 block 6, SENP6 inh -16, SENP8 block-1 -19, SENP8 block-2 -18, Apaf-1 inh conf 31 and Rh110 interf inh 5.
Screening O=C(O)c1ccc(NC2=C(n3nnc4ccccc43)C(=O)c3ccccc3C2=O)cc1 returned Apaf-1 inh 73*, UBC13 polyUb -76, SENP7 block 34, SENP6 inh -2, SENP8 block-1 55*, SENP8 block-2 46, Apaf-1 inh conf 76*, Rh110 interf inh 4 and Fluor interf inh >100.
Screening O=C1Nc2ccccc2S/C1=C/c1cccs1 returned Apaf-1 inh 17, UBC13 polyUb 0, SENP7 block -9, SENP6 inh -14, SENP8 block-1 -2 and SENP8 block-2 -24.
For O=C(Nc1ccccc1N1CCCC1)C1CCN(S(=O)(=O)c2cccc(C(F)(F)F)c2)CC1 the results were Apaf-1 inh 42*, UBC13 polyUb -7, SENP7 block 3, SENP6 inh 6, SENP8 block-1 2, SENP8 block-2 -1, Apaf-1 inh conf 7 and Rh110 interf inh 15.
`C=CCn1c(SCC(=O)NCCc2ccccc2)nnc1C1CC1` gave Apaf-1 inh 42*, UBC13 polyUb 7, SENP7 block -5, SENP6 inh -13, SENP8 block-1 18, SENP8 block-2 -7, Apaf-1 inh conf 31 and Rh110 interf inh 7.
`COc1ccc(O)c(-c2cc(-c3ccccc3Cl)[nH]n2)c1` gave Apaf-1 inh 7, UBC13 polyUb 12, SENP7 block 38, SENP6 inh 49, SENP8 block-1 -3 and SENP8 block-2 46.
For Cc1cc(N(CCO)CCO)ccc1N=Nc1cc(F)ccc1F the results were Apaf-1 inh 40*, UBC13 polyUb -348, SENP7 block 1, SENP6 inh 20, SENP8 block-1 35, SENP8 block-2 6, Apaf-1 inh conf 22 and Rh110 interf inh 15.
For O=C1CCN(Cc2ccccc2)C=C1c1ccc(Cl)cc1 the results were Apaf-1 inh 47*, UBC13 polyUb 13, SENP7 block 3, SENP6 inh -7, SENP8 block-1 -3, SENP8 block-2 4, Apaf-1 inh conf 5 and Rh110 interf inh 4.
For COc1ccc(C(NC(=O)C2CCN(CCCOc3ccccc3)CC2)c2cccs2)cc1 (centres undefined) the results were SENP8 block-1 21.
For C[C@H](NC(=O)C1CCN(S(=O)(=O)c2ccccc2)CC1)C(=O)NCc1ccc(F)cc1 the results were Apaf-1 inh 2, UBC13 polyUb 0, SENP7 block -3, SENP6 inh 3, SENP8 block-1 15 and SENP8 block-2 2.
`Cc1ccc(-c2nn3c(-c4ccco4)nnc3c3ccccc23)cc1S(=O)(=O)NCC1CCCO1` (centres undefined) gave Apaf-1 inh 66*, UBC13 polyUb 14, SENP7 block 2, SENP6 inh 3, SENP8 block-1 -20, SENP8 block-2 7, Apaf-1 inh conf 83*, Rh110 interf inh 7 and Fluor interf inh >100.
O=C(c1ccccc1)c1ccc2nc(-c3ccco3)c(-c3ccco3)nc2c1 was read as Apaf-1 inh 41*, UBC13 polyUb 32, SENP7 block 1, SENP6 inh 34, SENP8 block-1 -299, SENP8 block-2 25, Apaf-1 inh conf 27 and Rh110 interf inh 8.
Screening C/C=N/NC(=O)c1cc(Br)ccc1O returned Apaf-1 inh 57*, UBC13 polyUb -2, SENP7 block -10, SENP6 inh -15, SENP8 block-1 -149, SENP8 block-2 -8, Apaf-1 inh conf 3 and Rh110 interf inh 9.
Screening CCC(C)Sc1ccc(-c2nc3cnccn3c2NC2CCCCC2)cc1 (centres undefined) returned Apaf-1 inh 45*, UBC13 polyUb 39, SENP7 block 1, SENP6 inh 0, SENP8 block-1 -486, SENP8 block-2 -5, Apaf-1 inh conf 32 and Rh110 interf inh 19.
For COc1cc(-c2cc(=O)c3c(O)cc(O)cc3o2)cc(OC)c1OC the results were SENP8 block-1 -4.
For COc1ccc2nc(NC(=O)CCNC(=O)c3ccccc3Cl)sc2c1 the results were Apaf-1 inh 6, UBC13 polyUb 44, SENP7 block 3, SENP6 inh 6, SENP8 block-1 4 and SENP8 block-2 -4.
Screening CC(C)OCC(O)CN1CCN(CCN2C(=O)c3cccc4cccc(c34)C2=O)CC1 (centres undefined) returned Apaf-1 inh -1, UBC13 polyUb -11, SENP7 block -3, SENP6 inh 4, SENP8 block-1 -51 and SENP8 block-2 -2.
Screening CCOc1ccc(NC(=O)c2ccc3c(c2)CCN3S(C)(=O)=O)cc1 returned Apaf-1 inh -1, UBC13 polyUb -4, SENP7 block -1, SENP6 inh 13, SENP8 block-1 21 and SENP8 block-2 3.
Screening Cc1cccc(-n2ccnc2SCC(=O)Nc2cccc(S(=O)(=O)NC3=NCCC3)c2)c1C returned Apaf-1 inh 3, UBC13 polyUb -6, SENP7 block -7, SENP6 inh -8, SENP8 block-1 11 and SENP8 block-2 -3.
O=C(Cc1ccc(S(=O)(=O)N2CCOCC2)s1)N1CCN(S(=O)(=O)c2ccccc2[N+](=O)[O-])CC1 was read as SENP8 block-1 14.
Screening CC1(C)Cc2cccc(OCC(=O)N3CCN(c4cccc(C(F)(F)F)c4)CC3)c2O1 returned Apaf-1 inh 45*, UBC13 polyUb 14, SENP7 block -1, SENP6 inh 1, SENP8 block-1 14, SENP8 block-2 16, Apaf-1 inh conf 45*, Rh110 interf inh 9 and Fluor interf inh >100.

Screening data (PubChem BioAssay)
